These entries were drawn from the full list.
Apaf1 activ: activators of human Apaf-1 apoptosome, primary screen, biochemical, DEVD-Rh110 fluorescence, uHTS; Apoptotic protease-activating factor 1 (Homo sapiens), O14727; Apaf-1 apoptosome caspase-3 activation; active compounds read low; activity change, negative = activation, % at 20 µM; hit rate 0.31% among 330,000;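 active = activity change at or below -40% at 20 µM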
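Material: biochemical Apaf-1 apoptosome reconstitution; Medium: 20 mM HEPES buffer, pH 7.5, containing CHAPS and BSA; Reagent: dATP, cytochrome c, and (Z-DEVD)2-Rh110 caspase-3 substrate; Times: 30 min preincubation, 50 min reaction, room temperature; Signal: Rh110 fluorescence, excitation 480 nm, emission 540 nm; Measure: Caspase-3 activity via Apaf-1.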
Rh110 act interf: Rh110 fluorescence interference by putative Apaf-1 activators, confirmation, artefact control for Apaf-1 activator project, biochemical, 20 µM | shares compounds with Apaf1 activ | AID 504616, 2011 | fluorescence interference (activity change), % at 20 µM, hits read low | quenched caspase reaction, Ex480/Em540 | 980 tested, under 10 active;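 active = mean activity change at or below -40% when tested at 20 µM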
Apaf-1 act conf: Apaf-1 activators, single-dose retest, confirmation, biochemical, fluorescence, DEVD-Rh110, 20 µM. activity change, negative = activation, % at 20 µM. reconstituted apoptosome caspase-3 activity; active compounds read low. shares compounds with Apaf1 activ. AID 504617, 2011. hit rate 5% among 980;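 active = mean activity change at or below -40%, meaning activation of 40% or more, at 20 µM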
Starred values were filed as active, the others as inactive.

SMILES	Apaf1 activ	others
Oc1ccc(-c2csc(-c3c[nH]c4ccccc34)n2)c(O)c1	-276*	Rh110 act interf=1;Apaf-1 act conf=1
COc1cc2nc(Nc3ccc(C)c(Cl)c3)nc(N)c2cc1OC	45
CCOC(=O)N1CCC(NC(=O)CCC(=O)N2CCOc3ccccc32)CC1	-305*	Rh110 act interf=4;Apaf-1 act conf=8
N#CCCN(C(=O)COC(=O)C12CC3CC(CC(O)(C3)C1)C2)c1ccc(F)cc1	43
COc1ccc(/C=N/NC(=O)c2nn(-c3ccc(Cl)cc3)c(=O)c3c(N)scc23)cc1	54
CC(=O)Oc1ccc(/C=C2/C(=O)N(c3ccccc3)N=C2C)cc1	91
Cc1nnc(SCC(=O)NCc2ccco2)n1Cc1ccccc1	-428*	Rh110 act interf=-5;Apaf-1 act conf=13
CC(C)c1ccc(/C=N/Nc2cc(N3CCOCC3)nc(N3CCOCC3)n2)cc1	62
CCCCC[n+]1ccn(C2=C([O-])c3ccccc3C(=O)/C2=N\S(=O)(=O)c2ccc(Cl)cc2)c1	70
Cc1cc(/C=C2\SC(=O)N(C)C2=O)c(C)n1-c1ccc(O)cc1	71
Cc1sc2ncnc(N3CCC(C(=O)Nc4ccc(Cl)c(Cl)c4)CC3)c2c1C	42
COC(=O)C1=C(C)N(Cc2ccccc2)C(=NCC(C)C)N[C@H]1c1cccc(F)c1	44
O=C(Nc1ccc2nc(-c3ccco3)c(-c3ccco3)nc2c1)N1CCCCCC1	57

From PubChem
